Measurements of several laboratories.

SMILES | cell line | assay | conditions | measurement | value
Fc1ccc2c(CNCC3(N4CCC(F)C4)COC3)c[nH]c2c1 (stereo not shown) | A 172 | cell growth or viability | 30 µM, 48 h | viability | 80.6%
COc1ccc(-c2ccc(-c3ccc(C(=N)N)nc3)s2)cc1Cl | RXF 393 | cell growth or viability | – | GI50 | 1.76 µM
c1cc2cc(CNCC3(N4CCCC4)COC3)ccc2[nH]1 | A 172 | cell growth or viability | 30 µM, 48 h | viability | 97.6%
CC(C)(O)[C@H]1CC[C@H](Nc2ccc3ncc(-c4cccc(C(F)(F)F)c4)n3n2)CC1 | T24 | colony formation | – | EC50 | 1.1 µM
Cc1ccc(C(CS(=O)(=O)c2ccccc2)=NN=C2N=C(c3ccc(Br)cc3)CS2)cc1 | SK-MEL-23 | cell growth or viability, MTT | 1.6 µM, 48 h | viability | 72.1%
c1ccc(-c2ccc(CNCC3(N4CCCC4)COC3)o2)cc1 | A 172 | cell growth or viability | 30 µM, 48 h | viability | 78.5%
Cc1cc(Nc2ncc(Cl)c(Nc3ccccc3S(=O)(=O)C(C)C)n2)c(OC(C)C)cc1C1CCNCC1 | NCI-H2228 | cell growth or viability, MTT | 0.04 µg/mL, 72 h | inhibition | 57%
CC(C)(C)c1nc(-c2cccc(NS(=O)(=O)c3c(F)cccc3F)c2F)c(-c2ccnc(N)n2)s1 | SK-MEL-23 | cell growth or viability, MTT | 100 µM, 48 h | viability | 34.4%
Clc1ccccc1-c1ccc(CNCC2(N3CCCC3)COC2)o1 | A 172 | cell growth or viability | 30 µM, 48 h | viability | 70.6%
Cc1ccc(C(CS(=O)(=O)c2ccccc2)=NNC2=NC(=O)C(=NNc3ccccc3)S2)cc1 | SK-MEL-23 | cell growth or viability, MTT | 1.6 µM, 48 h | viability | 42.9%
C[C@@H](Oc1cc(-c2cnn(C3CCNCC3)c2)cnc1N)c1c(Cl)ccc(F)c1Cl | NCI-H2228 | cell growth or viability, MTT | 1 µg/mL, 72 h | inhibition | 72.3%
Cc1ccc(C(CS(=O)(=O)c2ccccc2)=NNc2nc(C)c(N=Nc3cccc(C)c3)s2)cc1 | SK-MEL-23 | cell growth or viability, MTT | 1.6 µM, 48 h | viability | 59.5%
COc1cc(-c2ccc(-c3ccc(C(=N)N)nc3)s2)cc(OC)c1OC | RXF 393 | cell growth or viability | – | GI50 | 2.19 µM
